Data on five compounds can be found in article PMC7758886 (ACS Omega, 2020).

Assay [1] relates to CXCR4. Put plainly: FRET-based Gαi2 activation, 96-well plate, CXCR4. It counts as cell-based. To be noted: HEK293, Gαi2 FRET sensor, ± SD, three to four independent plate reader experiments.
For assay [2], the target named is CmorAlstRC ΔN-term mutant (Carausius morosus).
The subject of assay [3] is α1A adrenergic receptor (α1AAR). Put plainly: FRET-based Gαq activation, α1A adrenergic receptor. It counts as cell-based. To be noted: HEK293, 96-well.
The subject of assay [4] is β1 adrenergic receptor (β1AR). Put plainly: Epac-S^H187 FRET cAMP production. Format: cell-based. The conditions noted are these: HEK293, Epac-S^H187 sensor; at least three individual experiments. In general terms: cAMP levels reflect the balance of adenylyl cyclase and phosphodiesterase activity.
In assay [5] the target is Carausius morosus allatostatin-C receptor with C-terminal EYFP (CmorAlstRC-EYFP) (Carausius morosus). Put plainly: FRET or BRET.
For assay [6], the system named is endogenous β-AR (HEK293 cells). Put plainly: Single-cell FRET microscopy of isoprenaline-stimulated cAMP production. It counts as cell-based. The conditions noted are these: 3 nM isoprenaline, continuous. The gist of the method: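 HEK293 cells co-transfected (Effectene) with receptor and Epac-SH187 cAMP FRET sensor; medium changed 16 h post-transfection, reseeded on PLL-coated coverslips, imaged 36–48 h post-transfection. One cell per coverslip, continuously perfused with FRET buffer (HEPES, pH 7.35) and/or ligand. FRET = corrected YFP/CFP ratio, normalized to baseline; cAMP rise lowers FRET. Traces averaged over eight cells from 3 days.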

Consider “CXCL12: agonist of CXCR4, positive control for Gαi2 activation”, for which, in assay [1], the “pEC50, Gαi2 activation” value is given as 9.49 ± 0.1.
In assay [2], “Drosophila melanogaster pGlu AST-C peptide (DmelASTC)” gave a pEC50 of Gαi2 FRET sensor activation by DmelASTC, ΔN-term mutant, 96-well plates of 8.47.
Take `NC[C@H](O)c1ccc(O)c(O)c1` [NE, Norepinephrine]: the “Gαq FRET sensor activation” value in assay [3] was “induced a concentration-dependent FRET decrease in the Gαq sensor”. Further, in assay [4], the “change in FRET signal (cAMP production)” value is listed as “decreased the FRET response (increased the cAMP level) in a NE concentration-dependent manner”.
For the compound “human Gαi2-ECFP (from UniProt P04899 1-355) (natural protein)”, in assay [5], the pEC50 of AST-C for the FRET change between CmorAlstRC-EYFP and Gαi2-ECFP amounted to 8.84; the tau of association (apparent, with 1 μM AST-C) is 227 ms; the tau of dissociation (apparent, wash-off of 1 μM AST-C) worked out at 3.8 s.
Regarding `CC(C)NCC(O)c1ccc(O)c(O)c1` (centres unmarked) [Iso, isoprenaline], in assay [6], the “FRET response, cAMP production” value was “sharp decrease in FRET”.
